Type in all cases: cell-based
Assay [1] deals with T1, Glutamate NMDA receptor; Grin1/Grin2b (Rattus norvegicus) (UniProt P35439+Q00960). Briefly: Positive allosteric modulation of recombinant rat GluN1alpha/GluN2B receptor expressed in HEK293 cells assessed as potentiation of glutamate-induced current response at 0.3 to 300 uM at holding potential -60mV by whole cell voltage clamp method relative to control. The method in brief:
(§1)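 HEK293 cells transfected with GluN1-1a, the GluN2 subunit and GFP. Whole-cell voltage clamp at -60 mV, series resistance <10 MΩ, 80-90% compensation, room temperature (21–25 °C). Compound is co-applied with 1 µM glutamate by multibarrel fast perfusion (exchange ~10 ms). DMSO is held at 1% in all test and control solutions. Readout is % potentiation of the glutamate-evoked current.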

In assay [2] the target is Glutamate NMDA receptor; Grin1/Grin2b (Rattus norvegicus, UniProt P35439+Q00960). Briefly: Positive allosteric modulation of recombinant rat GluN1alpha/GluN2B receptor expressed in HEK293 cells assessed as potentiation of glutamate-induced current response at holding potential -60mV by whole cell voltage clamp method. The gist of the method: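 HEK293 cells transfected with GluN1-1a, GluN2A, 2B, 2C or 2D and GFP cDNA. Whole-cell voltage clamp at -60 mV, 21–25 °C, series resistance <10 MΩ compensated 80–90%. Compound co-applied with 1 µM glutamate by fast multibarrel perfusion. DMSO 1% in all solutions. At least four cells per point.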

The target of assay [3] is T1, Glutamate NMDA receptor; Grin1/Grin2b (Rattus norvegicus). The assay can be described thus: Positive allosteric modulation of recombinant rat GluN1alpha/GluN2B receptor expressed in HEK293 cells assessed as potentiation of glutamate-induced current response at 1 to 100 uM at holding potential -60mV by whole cell voltage clamp method relative to control. The method in brief: as §1

The target is the same in assay [4]. Briefly: Positive allosteric modulation of recombinant rat GluN1alpha/GluN2B receptor expressed in HEK293 cells assessed as potentiation of glutamate-induced current response at 100 uM at holding potential -60mV by whole cell voltage clamp method relative to control. The gist of the method: as §1
The target is the same in assay [5]. Briefly: Positive allosteric modulation of recombinant rat GluN1alpha/GluN2B receptor expressed in HEK293 cells assessed as potentiation of glutamate-induced current response at 1 to 300 uM at holding potential -60mV by whole cell voltage clamp method relative to control.
The target in assay [6] is Ionotropic glutamate receptor NMDA 1/2D (Rattus norvegicus) (UniProt P35439+Q62645). Briefly: Positive allosteric modulation of recombinant rat GluN1alpha/GluN2D receptor expressed in HEK293 cells assessed as potentiation of glutamate-induced current response at 100 uM at holding potential -60mV by whole cell voltage clamp method relative to control. The method in brief:
as §1

For assay [7], the target named is Glutamate NMDA receptor; Grin1/Grin2c (Rattus norvegicus) (UniProt P35439+Q00961). Briefly: Positive allosteric modulation of recombinant rat GluN1alpha/GluN2C receptor expressed in HEK293 cells assessed as potentiation of glutamate-induced current response at 100 uM at holding potential -60mV by whole cell voltage clamp method relative to control. The gist of the method:
as §1

In assay [8] the target is Glutamate NMDA receptor; Grin1/Grin2a (Rattus norvegicus) (UniProt P35439+Q00959). The assay can be described thus: Positive allosteric modulation of recombinant rat GluN1alpha/GluN2A receptor expressed in HEK293 cells assessed as potentiation of glutamate-induced current response at 100 uM at holding potential -60mV by whole cell voltage clamp method relative to control. The gist of the method:
as §1

The structures appear in SMILES notation.

The source of these data is ChEMBL document CHEMBL4219253, “Positive Modulators of the N-Methyl-d-aspartate Receptor: Structure-Activity Relationship Study of Steroidal 3-Hemiesters” (J Med Chem, 2018).

Usually Emax stands for the greatest response seen or fitted, relative to the assay's reference. As a reminder, the EC50 is the midpoint of the concentration-response curve. On to `CC[C@H]1CC[C@H]2[C@@H]3CC=C4C[C@@H](OC(=O)CCCCCC(=O)O)CC[C@]4(C)[C@H]3CC[C@]12C`, for which, in assay [1], the maximal effect (Emax) is 48%. Moreover, the EC50 in assay [2] worked out at 26.2 µM.
With `CC(=O)[C@H]1CC[C@H]2[C@@H]3CC=C4C[C@@H](OC(=O)CCC(=O)O)CC[C@]4(C)[C@H]3CC[C@]12C` [PREGNENOLONE SUCCINATE], the maximum response (Emax) in assay [3] was 177%. The Activity in assay [4] was 267%. The EC50 in assay [2] turned out to be 27.6 µM.
Take `CC(=O)[C@H]1CC[C@H]2[C@@H]3CC=C4C[C@@H](OC(=O)CCCC(=O)O)CC[C@]4(C)[C@H]3CC[C@]12C`: the Emax in assay [3] was found to be 183%. Also, the Activity in assay [4] was determined as 460%. Further, the EC50 in assay [2] is 19 µM.
Turning to `CC(=O)[C@H]1CC[C@H]2[C@@H]3CC=C4C[C@@H](OC(=O)CCCCCCC(=O)O)CC[C@]4(C)[C@H]3CC[C@]12C`, the Emax in assay [3] is 156%. Moreover, in assay [2], the 50% effective concentration (EC50) is 19.3 µM.
In the same order, the values of `CC(=O)[C@H]1CC[C@H]2[C@@H]3CC=C4C[C@@H](OC(=O)CC(=O)O)CC[C@]4(C)[C@H]3CC[C@]12C` are 108% and 39.8 µM.
Turning to `CC[C@H]1CC[C@H]2[C@@H]3CC=C4C[C@@H](OC(=O)CCCCC(=O)O)CC[C@]4(C)[C@H]3CC[C@]12C`, the Emax in assay [1] was 60%. Also, the EC50 in assay [2] is 17.2 µM.
On to `C[C@@]12CCC[C@H]1[C@@H]1CC=C3C[C@@H](OC(=O)CCCCCC(=O)O)CC[C@]3(C)[C@H]1CC2`, for which the Emax in assay [1] amounted to 109%. In addition, the EC50 in assay [2] came to 1.8 µM.
Take `C[C@]12CC[C@H](OC(=O)CCCCC(=O)O)CC1=CC[C@@H]1[C@@H]2CC[C@]2(C)C(=O)CC[C@@H]12`: in assay [5], the Emax was found to be 180%. Further, the EC50 in assay [2] worked out at 109 µM.
As for `CC[C@H]1CC[C@H]2[C@@H]3CC=C4C[C@@H](OC(=O)CCCC(=O)O)CC[C@]4(C)[C@H]3CC[C@]12C`, the Emax in assay [1] came to 209%. For the same molecule, in assay [2], the EC50 was 9.9 µM.
For `CC(=O)[C@H]1CC[C@H]2[C@@H]3CC=C4C[C@@H](OC(=O)C(=O)O)CC[C@]4(C)[C@H]3CC[C@]12C`, in assay [3], the Emax worked out at 93%. Moreover, the EC50 in assay [2] came to 48.6 µM.
As for `CC(=O)[C@H]1CC[C@H]2[C@@H]3CC=C4C[C@@H](OC(=O)CCCCCC(=O)O)CC[C@]4(C)[C@H]3CC[C@]12C`, in assay [3], the maximal response (Emax) stood at 191%. Besides, the Activity in assay [4] stood at 458%. For the same molecule, in assay [2], the EC50 was found to be 18 µM.
`C[C@]12CC[C@H](OC(=O)CCCC(=O)O)CC1=CC[C@@H]1[C@@H]2CC[C@]2(C)C(=O)CC[C@@H]12`: the Emax in assay [5] turned out to be 154%. In addition, the EC50 in assay [2] came to 151 µM.
`C[C@@]12CCC[C@H]1[C@@H]1CC=C3C[C@@H](OC(=O)CCCCC(=O)O)CC[C@]3(C)[C@H]1CC2`: the Emax in assay [1] turned out to be 191%. Besides, the EC50 in assay [2] was 2.8 µM.
As to `C[C@]12CC[C@H](OC(=O)CCCCCCCC(=O)O)CC1=CC[C@@H]1[C@@H]2CC[C@]2(C)C(=O)CC[C@@H]12`, in assay [3], the Emax is 226%. The EC50 in assay [2] stood at 38.2 µM.
For `C[C@@]12CCC[C@H]1[C@@H]1CC=C3C[C@@H](OC(=O)CCCC(=O)O)CC[C@]3(C)[C@H]1CC2`, in assay [1], the maximal response (Emax) came out at 348%. Also, the EC50 in assay [2] was determined as 5.2 µM.
For `CC[C@H]1CC[C@H]2[C@@H]3CC=C4C[C@@H](OC(=O)CCC(=O)O)CC[C@]4(C)[C@H]3CC[C@]12C`, in that order: 133% and 9.9 µM.
For the molecule `C[C@]12CC[C@H](OC(=O)CCCCCC(=O)O)CC1=CC[C@@H]1[C@@H]2CC[C@]2(C)C(=O)CC[C@@H]12`, the Emax in assay [3] was determined as 187%. In assay [2], the EC50 came out at 82.4 µM.
For `C[C@@]12CCC[C@H]1[C@@H]1CC=C3C[C@@H](OC(=O)CCC(=O)O)CC[C@]3(C)[C@H]1CC2`, in assay [1], the Emax turned out to be 452%. For the same molecule, the EC50 in assay [2] was 7.4 µM.
`CC[C@H]1CC[C@H]2[C@@H]3CC=C4C[C@@H](OC(=O)CC(=O)O)CC[C@]4(C)[C@H]3CC[C@]12C`: in assay [1], the Emax turned out to be 71%. Also, the EC50 in assay [2] turned out to be 10.7 µM.
Consider `CC(=O)[C@H]1CC[C@H]2[C@@H]3CC=C4C[C@@H](OS(=O)(=O)O)CC[C@]4(C)[C@H]3CC[C@]12C.c1ccncc1`, for which the Emax in assay [3] came out at 116%. The Activity was -48% in assay [6], 78% in assay [4], -47% in assay [7] and 107% in assay [8].
Consider `C[C@]12CC[C@H](OC(=O)CCCCCCCCC(=O)O)CC1=CC[C@@H]1[C@@H]2CC[C@]2(C)C(=O)CC[C@@H]12`, for which the Emax in assay [3] was 165%. Moreover, the EC50 in assay [2] came to 16.1 µM.
For the molecule `C[C@@]12CCC[C@H]1[C@@H]1CC=C3C[C@@H](OC(=O)CC(=O)O)CC[C@]3(C)[C@H]1CC2`, the maximal response (Emax) in assay [1] is 236%. Besides, in assay [2], the EC50 is 4.7 µM.
In the case of `C[C@]12CC[C@H](OC(=O)CCCCCCC(=O)O)CC1=CC[C@@H]1[C@@H]2CC[C@]2(C)C(=O)CC[C@@H]12`, the Emax in assay [3] worked out at 189%. Besides, the EC50 in assay [2] was determined as 49.1 µM.
